SUMO1 PPI mod: modulators of human SUMO1-mediated protein-protein interactions; P63165; SUMO1 binding to a labelled peptide, TR-FRET, 1 h; inhibition, % at 20 µM; hit rate 0.33% among 360,000; AID 602429; in the data active = inhibition above about 37%
CSN inh: inhibitors of human CSN-mediated cullin deneddylation; inhibition, % at 12.5 µM; Purified CSN, SCF-Nedd8-OG deneddylation, fluorescence polarization; hit rate 0.38% among 360,000; AID 651999;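 active = pattern-corrected inhibition above about 35%, with an unprinted fluorescence ratio check between 0.5 and 1.5, limit read from the data, passing the limit was not always enough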
Target sequence (Q92905 whole entry, looked up, one chain of several): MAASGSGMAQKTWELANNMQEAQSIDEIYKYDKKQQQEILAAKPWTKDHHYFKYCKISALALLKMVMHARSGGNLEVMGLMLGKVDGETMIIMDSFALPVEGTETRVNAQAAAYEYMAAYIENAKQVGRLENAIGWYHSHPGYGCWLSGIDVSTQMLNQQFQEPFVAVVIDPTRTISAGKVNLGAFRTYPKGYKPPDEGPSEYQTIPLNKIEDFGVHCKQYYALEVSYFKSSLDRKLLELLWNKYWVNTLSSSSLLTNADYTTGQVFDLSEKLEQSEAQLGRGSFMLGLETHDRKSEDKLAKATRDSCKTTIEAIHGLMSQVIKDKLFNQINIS
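Test system: Human Csn5 produced in HEK293T cells | Compound: 12.5 µM single point | Times: 90 min, room temperature | Signal: Fluorescence polarization readout | Read-out basis: % inhibition of substrate cleavage by Csn5 | Controls: no-enzyme wells high, enzyme-with-substrate wells low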
Scp-1 inhibitor: inhibitors of human Scp-1 phosphatase | inhibition, % at 20 µM | AID 493091 | hit rate 0.88% among 340,000 | Recombinant Scp1, phosphopeptide, malachite green phosphate absorbance;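 active = inhibition above about 50% at 20 µM, limit read from the data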
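Test system: SCP-1 catalytic domain; Buffer or medium: Acidic Tris acetate buffer with magnesium and detergent; Also added: Phosphorylated 17-residue peptide substrate; Compound: single 20 µM dose, 1% DMSO; Schedule: enzyme reaction 45 min at room temperature, colour 5 min, stabilisation 30 min; Signal: Phosphate-binding colour reagent, absorbance read at 630 nm.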
STEP inh: inhibitors of human striatal-enriched phosphatase STEP; hit rate 0.25% among 360,000; AID 588621; P54829; recombinant STEP, OMFP fluorogenic substrate, fluorescence; inhibition, % at 20 µM;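 active = inhibition at 20 µM, scaled per plate between control wells, above about 37%, limit read from the data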
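Test system: STEP tyrosine phosphatase / Reagent: OMFP at 25 µM / Doses: 20 µM, 1% DMSO / Read-out: percent inhibition scaled to no-enzyme and uninhibited-enzyme controls, plate-pattern corrected / Detection: FITC-channel fluorescence of OMFP product / Medium: Bis-Tris buffer pH 6.0, 2.5 mM DTT, 0.005% Tween 20 / Schedule: 20 min at room temperature, dark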
LMPTP inh: blocks human LMPTP phosphatase. hit rate 0.22% among 360,000. recombinant LMPTP-A, OMFP fluorogenic substrate, fluorescence intensity. AID 651560. inhibition, % at 20 µM;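 active = compounds that cut the enzyme signal by at least half of the control window in the single-dose screen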
Target sequence (P24666 whole entry, looked up): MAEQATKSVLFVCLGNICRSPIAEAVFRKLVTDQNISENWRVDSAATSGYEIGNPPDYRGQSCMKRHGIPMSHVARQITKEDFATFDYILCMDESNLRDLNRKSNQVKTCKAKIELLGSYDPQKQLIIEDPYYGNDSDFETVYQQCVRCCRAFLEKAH
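Assay system: LMPTP-A enzyme. Input: 0.625 nM LMPTP-A final. Probe or stimulus: 400 µM OMFP. Compound dosing: single 20 µM dose. Schedule: 50 min dark incubation at room temperature. Detection: fluorescence intensity of OMFP turnover product. Read-out: percent inhibition versus substrate-only and uninhibited controls. Benchmarks: no-enzyme low control, uninhibited high control.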
DNMT1 inh: DNMT1 (human) enzyme inhibition | inhibition (reported as % activation of signal), % at 10 µM | hit rate 0.83% among 360,000 | P26358 | DNMT1 molecular beacon, Hinp1I cleavage, fluorescence; in the data active = inhibition above about 50%
Scp-1 conf: confirmation of human Scp-1 phosphatase inhibitors; shares compounds with Scp-1 inhibitor; recombinant SCP-1 catalytic domain, phosphate release, malachite green absorbance; inhibition, % at 20 µM; hit rate 61% among 2,500
Scp-1 MG ctr: counter-screen for Scp-1 inhibitors: colorimetric interference. 2,500 tested, under 10 active. apparent inhibition (interference), % at 20 µM. shares compounds with Scp-1 inhibitor. AID 540313. Colorimetric interference counterscreen, malachite green absorbance 630 nm;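 note: compounds added after enzyme reaction finished so only phosphate colour detection is probed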
Scp1 DSF: validation of human Scp-1 inhibitors by thermal shift binding. shares compounds with Scp-1 inhibitor. Recombinant SCP1, Sypro Orange thermal shift Tm. thermal shift relative to vanadate control, % at 40 µM. hit rate 25% among 1,500;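 active = substances whose mean melting-temperature shift, as a percentage of the reference inhibitor's shift, reaches about 5.3%, limit read from the data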
Of the large screens only hits and unclear results are named; the others gave an inactive call (follow-up assays come after a bar, where shown). Most compounds without a hit are left out; they make up all but 2% or so of the library.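 Rule for the calls, unless noted: active = inhibition of at least 30% at 20 µM; inactive = the rest.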

COc1ccc(SC[C@H](C)CN2CC[C@H](C(C)(C)C)CCC2=O)cc1	none
CCOc1ccc(OCCCC(=O)N2CCN(S(=O)(=O)c3ccc(Cl)cc3)CC2)cc1	Scp-1 inhibitor 56.4 | Scp-1 conf 78.9 | Scp-1 MG ctr inactive | Scp1 DSF inactive
C=CCNc1nc(N)c([N+](=O)[O-])c(NCCO)n1	none
COc1ccc(C)cc1NC(=O)c1ccc2c(=O)n3c(nc2c1)CCCCC3	Scp-1 inhibitor 56 | Scp-1 conf inactive | Scp-1 MG ctr inactive
COc1cc(/C=N/N=C2/NC(=O)C(CC(=O)O)S2)ccc1OCc1ccc(Cl)cc1 (stereo not drawn)	Scp-1 inhibitor 59 | Scp-1 conf 70 | Scp-1 MG ctr inactive | Scp1 DSF inactive
COc1ccc(N2CCN(C(=O)CN(C)S(=O)(=O)c3cnc[nH]3)CC2)cc1	Scp-1 inhibitor 54 | Scp-1 conf inactive | Scp-1 MG ctr inactive
O=C1c2ccccc2C(=O)N1Nc1ccc([N+](=O)[O-])cc1[N+](=O)[O-]	Scp-1 inhibitor 52 | Scp-1 conf 46 | Scp-1 MG ctr inactive | Scp1 DSF inactive
CCOc1ccc(NC(=O)CN2C(=O)CSc3ccc(S(=O)(=O)N4CCCC4)cc32)cc1	none
COc1ccc2nc3cc(Cl)ccc3c(C#N)c2c1	none
O=C(CN1CCN(Cc2ccc(F)cc2Cl)C1=O)NCCc1ccccc1	Scp-1 inhibitor 50 | Scp-1 conf inactive | Scp-1 MG ctr inactive
O=C(NCC1CCCN(Cc2ccc3nonc3c2)C1)c1ccc(F)cc1 (stereo not drawn)	none
CCCCc1ccc(S(=O)(=O)Nc2cc(C)on2)cc1	Scp-1 inhibitor 70 | Scp-1 conf inactive | Scp-1 MG ctr inactive
CN(C(=O)c1ccccc1C(=O)OCC(=O)c1ccc(F)c(F)c1)C1CCCCC1	none
C/C=C\C=C/C(=O)Nc1cccc(C2=NOC3(C2)C[C@H](C(N)=O)N(C(=O)CC)C3)c1 (stereo partly drawn)	none
O=C(Cc1ccc(S(=O)(=O)N2CCOCC2)s1)NC1CCCCC1	Scp-1 inhibitor 61 | Scp-1 conf 70 | Scp-1 MG ctr inactive | Scp1 DSF 7.9
CC(=O)c1ccc(NC(=O)CN2C(=O)COc3ccc(S(=O)(=O)N4CCCC4)cc32)cc1	Scp-1 inhibitor 69.5 | Scp-1 conf 47.0 | Scp-1 MG ctr inactive | Scp1 DSF 11.9
O=C(O)c1ccc(N2CCCCC2)cc1O	none
COCCCn1c(SCC(=O)NNC(=O)c2cccc(O)c2)nnc1-c1ccncc1	none
CCN(CCCCN1C(=O)c2ccccc2C1=O)c1ccc2c(c1)C(=O)N(C)C2=O	Scp-1 inhibitor 67 | Scp-1 conf 68 | Scp-1 MG ctr inactive | Scp1 DSF inactive
CCOc1ccccc1NC(=O)N1CCC(NC(=O)c2cccc(C)c2)CC1	Scp-1 inhibitor 99 | Scp-1 conf 67 | Scp-1 MG ctr inactive | Scp1 DSF inactive
Nc1ccc2cc3ccccc3cc2c1	none
CSc1nnc(C)c(/C=C/Nc2ccc(F)cc2F)n1	Scp-1 inhibitor 55 | Scp-1 conf 66 | Scp-1 MG ctr inactive | Scp1 DSF inactive
O=C(Nc1cc2c(cc1Cl)OCCCO2)c1ccccc1	none
COc1cc(C(=O)N=c2sccn2C)c([N+](=O)[O-])cc1OC	none
O=C(Nc1nc2ccccc2s1)C1CCN(S(=O)(=O)c2cc([N+](=O)[O-])ccc2Cl)CC1	Scp-1 inhibitor 68 | Scp-1 conf 64 | Scp-1 MG ctr inactive | Scp1 DSF 11
O=C(NC(=S)NC1CCSC1=O)c1ccccc1Cl (stereo not drawn)	none
Cc1ccc(NC(=O)CC2C(=O)NCCN2C(=O)c2ccc(F)cc2)cc1 (stereo not drawn)	none | Scp-1 conf inactive | Scp-1 MG ctr inactive

Screening data from PubChem.
